Non-standard residues stand in square brackets, D forms with d. Residues, ends and D or L forms follow the SMILES beside them. dTrp(2-Me) = Cc1[nH]c2ccccc2c1C[C@@H](N)C(=O)O; Aib = CC(C)(N)C(=O)O
Legend:
[1] = target: T1, Growth hormone secretagogue receptor type 1 (Homo sapiens, UniProt Q92847); experiment: Binding affinity towards human pituitary Growth hormone secretagogue receptor using [125I][Tyr4]-ghrelin as radioligand
[2] = target: T1, Growth hormone secretagogue receptor type 1; experiment: Binding affinity towards cloned human Growth hormone secretagogue receptor type I in LLC PK-1 cells using [125I][His9]-ghrelin as radioligand; type: cell-based
[3] = system: Rattus norvegicus; experiment: Ratio of GH release stimulated by 300 ug/kg of compound to that of GH release stimulated by 300 ug/kg of hexarelin in infant rat (sc injection); type: functional
Summary of the method: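 Male 10-day-old Sprague-Dawley pups, about 25 g, eight per group. Dosed sc at 300 µg/kg, with solvent as DMSO at final 1:300 dilution. Killed by decapitation 15 min later; trunk-blood plasma GH measured by RIA against the NIDDK rat standard, in ng/mL. Response compared with hexarelin at the same dose.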

[4] = system: Canis familiaris; experiment: Concentration in dogs after oral administration at dose of 1 mg/kg after 180 min.; type: ADME, organism-based, Canis lupus familiaris; parameters: dose 1 mg/kg, route oral; conditions: dog, in vivo, 3 h
Summary of the method: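 Beagle dogs (4–6, 2–3 years, 11–15 kg, both sexes) dosed 1 mg/kg through an oral-gastric cannula in randomized sequence. Blood drawn from the cephalic vein at −20 min, then at 15–180 min into EDTA tubes. Plasma GH measured by canine GH RIA (sensitivity 0.4 ng/mL). Peak GH and AUC0–180 min by trapezoid method reported as mean ± SEM; sexes pooled.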

[5] = Stimulating GH secretion in dogs after oral administration at dose of 1 mg/kg

T1 sequence (Q92847 whole entry): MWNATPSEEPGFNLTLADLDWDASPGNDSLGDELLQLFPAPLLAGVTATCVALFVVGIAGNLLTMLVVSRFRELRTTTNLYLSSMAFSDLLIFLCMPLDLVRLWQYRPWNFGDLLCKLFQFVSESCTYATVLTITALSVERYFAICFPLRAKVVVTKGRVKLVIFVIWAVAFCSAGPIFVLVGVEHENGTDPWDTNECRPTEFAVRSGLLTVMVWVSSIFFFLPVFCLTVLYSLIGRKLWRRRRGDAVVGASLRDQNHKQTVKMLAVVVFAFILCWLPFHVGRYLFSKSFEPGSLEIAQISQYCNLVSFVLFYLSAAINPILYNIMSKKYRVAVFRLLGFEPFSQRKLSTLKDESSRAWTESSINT

Row | IC50 [1] | IC50 [2] | GH AUC 0-180 [4] | GH peak [5] | Structure (SMILES) | Ratio [3]
1 | 12 nM | 286 nM | – | – | Cc1[nH]c2ccccc2c1C[C@@H](NC(=O)[C@H](Cc1c[nH]cn1)NC(=O)[C@H](C)NC(=O)[C@@H](N)Cc1ccc(O)cc1)C(=O)N[C@@H](C)C(=O)N[C@@H](Cc1c[nH]c2ccccc12)C(=O)N[C@H](Cc1ccccc1)C(=O)N[C@@H](CCCCN)C(N)=O (H-YAH[dTrp(2-Me)]AW[dF]K-NH2) | –
2 | – | – | – | – | CNC(C)(C)C(=O)N[C@H](Cc1c[nH]c2ccccc12)C(=O)N[C@H](Cc1c[nH]c2ccccc12)NC(=O)Cc1ccccc1 | 0.16
3 | 74 nM | 58 nM | 85.85 µg·min/L | 1.1 µg/L | CNC(C)(C)C(=O)N[C@H](Cc1c[nH]c2ccccc12)C(=O)N[C@H](Cc1c[nH]c2ccccc12)NC(C)=O | 1.38
4 | – | – | – | – | CC(C)(N)C(=O)N[C@@H](Cc1c[nH]c2ccccc12)C(=O)N[C@@H](Cc1c[nH]c2ccccc12)NC=O | 0.08
5 | 25.6 nM | 29.5 nM | 262.43 µg·min/L | – | CNC(C)(C)C(=O)N[C@H](Cc1c[nH]c2ccccc12)C(=O)N(C)[C@H](Cc1c[nH]c2ccccc12)NC(C)=O | –
6 | 213 nM | 397 nM | – | – | CNC(C)(C)C(=O)N[C@H](Cc1c[nH]c2ccccc12)C(=O)N[C@H](Cc1c[nH]c2ccccc12)NC(=O)CC(C)C | 0.1
7 | 16.9 nM | 162 nM | 79.54 µg·min/L | – | CCNC(=O)N[C@@H](Cc1c[nH]c2ccccc12)NC(=O)[C@@H](Cc1c[nH]c2ccccc12)NC(=O)C(C)(C)N | –
8 | – | – | – | – | CC(=O)N[C@@H](Cc1c[nH]c2ccccc12)N(C)C(=O)[C@@H](Cc1c[nH]c2ccccc12)NC(=O)C(C)(C)N | 0.65
9 | 21.5 nM | 116 nM | 87.06 µg·min/L | – | CC(C)(N)C(=O)N[C@H](Cc1c[nH]c2ccccc12)C(=O)N[C@H](Cc1c[nH]c2ccccc12)NC(=O)C1CCCCN1 (some centres undefined) | –
10 | – | – | – | – | CC(=O)N[C@@H](Cc1c[nH]c2ccccc12)NC(=O)[C@@H](Cc1c[nH]c2ccccc12)NC(=O)C1(N)CCNCC1 | 0.46
11 | – | – | – | – | CC(C)(N)C(=O)N[C@](C)(Cc1c[nH]c2ccccc12)C(=O)N[C@H](Cc1c[nH]c2ccccc12)NC=O | 0.12
12 | – | – | – | – | CNC(C)(C)C(=O)N[C@H](Cc1c[nH]c2ccccc12)C(=O)N[C@H](Cc1c[nH]c2ccccc12)NC(=O)Cc1c[nH]c2ccccc12 | 0.17
13 | 59.8 nM | 535 nM | – | – | CC(C)CC(=O)N[C@@H](Cc1c[nH]c2ccccc12)NC(=O)[C@@H](Cc1c[nH]c2ccccc12)NC(=O)C(C)(C)N | 0.24
14 | – | – | – | – | CN[C@H](Cc1c[nH]c2ccccc12)C(=O)N[C@H](Cc1c[nH]c2ccccc12)NC=O | 0.09
15 | – | – | – | – | Cc1[nH]c2ccccc2c1C[C@@H](NC(=O)[C@@H](N)Cc1c[nH]cn1)C(=O)N[C@@H](C)C(=O)N[C@@H](Cc1c[nH]c2ccccc12)C(=O)N[C@H](Cc1ccccc1)C(=O)N[C@@H](CCCCN)C(N)=O [EXAMORELIN] (H-H[dTrp(2-Me)]AW[dF]K-NH2) | 1
16 | – | – | – | – | CC(C)(N)C(=O)N[C@H](Cc1c[nH]c2ccccc12)C(=O)N[C@](C)(Cc1c[nH]c2ccccc12)NC=O | 0.91
17 | – | – | – | – | CC(C)(N)C(=O)N[C@H](Cc1c[nH]c2ccccc12)C(=O)N[C@H](Cc1c[nH]c2ccccc12)NC(=O)CCC1CCCCC1 | 0.15
18 | – | – | – | – | CNC(C)(C)C(=O)N[C@H](Cc1c[nH]c2ccccc12)C(=O)N[C@](C)(Cc1c[nH]c2ccccc12)NC(C)=O | 1
19 | 20.1 nM | 440 nM | – | – | CC(=O)N[C@@H](Cc1c[nH]c2ccccc12)NC(=O)[C@@H](Cc1c[nH]c2ccccc12)NC(=O)C(C)(C)N(C)C | 0.15
20 | 39 nM | 22.7 nM | – | – | CNC(C)(C)C(=O)N[C@H](Cc1c[nH]c2ccccc12)C(=O)N[C@H](Cc1c[nH]c2ccccc12)NC=O | 0.64
21 | – | – | – | – | CC(=O)N[C@@H](Cc1c[nH]c2ccccc12)NC(=O)[C@@H](Cc1c[nH]c2ccccc12)NC(=O)CC(C)C | 0.11
22 | – | – | – | – | CNC(C)(C)C(=O)N[C@H](Cc1c[nH]c2ccccc12)C(=O)N[C@@H](Cc1c[nH]c2ccccc12)N(C)C(C)=O | 0.2
23 | – | – | – | – | CN(C)C(C)(C)C(=O)N[C@H](Cc1c[nH]c2ccccc12)C(=O)N[C@H](Cc1c[nH]c2ccccc12)NC=O | 0.69
24 | – | – | – | – | CS(=O)(=O)N[C@H](Cc1c[nH]c2ccccc12)C(=O)N[C@H](Cc1c[nH]c2ccccc12)NC=O | 0.09

Row | IC50 [1] | IC50 [2] | GH AUC 0-180 [4] | GH peak [5] | Structure (SMILES) | Ratio [3]
25 | – | – | – | – | Cc1[nH]c2ccccc2c1C[C@@H](NC(=O)[C@@H](Cc1c(C)[nH]c2ccccc12)NC(=O)C(C)(C)N)C(N)=O (H-[Aib]-[dTrp(2-Me)]-[dTrp(2-Me)]-NH2) | 0.89
26 | – | – | – | – | Cc1[nH]c2ccccc2c1C[C@H](NC=O)NC(=O)[C@@H](Cc1c(C)[nH]c2ccccc12)NC(=O)C(C)(C)N | 0.08
27 | – | – | – | – | CC(C)(N)C(=O)N[C@H](Cc1c[nH]c2ccccc12)C(=O)N[C@H](Cc1c[nH]c2ccccc12)NC(=O)Cc1c[nH]c2ccccc12 | 0.16
28 | – | – | – | – | CNC(C)(C)C(=O)N[C@H](Cc1c[nH]c2ccccc12)C(=O)N[C@H](Cc1c[nH]c2ccccc12)NC(=O)C1CCCCN1 (some centres undefined) | 0.85
29 | 185 nM | 460 nM | – | – | CCC(=O)N[C@@H](Cc1c[nH]c2ccccc12)NC(=O)[C@@H](Cc1c[nH]c2ccccc12)NC(=O)C(C)(C)N | 0.69
30 | 16.2 nM | 122 nM | – | – | CCOC(=O)N[C@@H](Cc1c[nH]c2ccccc12)NC(=O)[C@@H](Cc1c[nH]c2ccccc12)NC(=O)C(C)(C)N | 0.2
31 | 391 nM | 1160 nM | – | – | O=CN[C@@H](Cc1c[nH]c2ccccc12)NC(=O)[C@@H](Cc1c[nH]c2ccccc12)NC(=O)C1CCNCC1 | 0.82
32 | 18 nM | – | – | – | Cc1[nH]c2ccccc2c1C[C@@H](NC(=O)[C@@H](N)Cc1cnc[nH]1)C(=O)N[C@@H](C)C(=O)N[C@@H](Cc1c[nH]c2ccccc12)C(=O)N[C@H](Cc1ccccc1)C(=O)N[C@@H](CCCCN)C(N)=O [EXAMORELIN] (H-H[dTrp(2-Me)]AW[dF]K-NH2) | –
33 | – | – | – | – | CC(C)(N)C(=O)N[C@@H](Cc1c[nH]c2ccccc12)C(=O)N[C@H](Cc1c[nH]c2ccccc12)NC=O | 0.07
34 | – | – | 544.55 µg·min/L | – | CC(C)(N)C(=O)N[C@H](COCc1ccccc1)C(=O)N1CCC2(CC1)CN(S(C)(=O)=O)c1ccccc12 [IBUTAMOREN] | –
35 | 22.9 nM | 123 nM | 675.35 µg·min/L | 5.5 µg/L | CC(C)(N)C(=O)N[C@H](Cc1c[nH]c2ccccc12)C(=O)N[C@H](Cc1c[nH]c2ccccc12)NC=O [MACIMORELIN] | 1.31
36 | > 10000 nM | 807 nM | – | – | CC(=O)N[C@@H](Cc1c[nH]c2ccccc12)NC(=O)[C@@H](Cc1c[nH]c2ccccc12)NC(=O)C1CCNCC1 | 0.53
37 | – | – | – | – | CC(C)CC(=O)N[C@H](Cc1c[nH]c2ccccc12)C(=O)N[C@H](Cc1c[nH]c2ccccc12)NC=O | 0.09
38 | – | – | – | – | CNC(C)(C)C(=O)N[C@H](Cc1c[nH]c2ccccc12)C(=O)N[C@H](Cc1c[nH]c2ccccc12)NC(=O)CCC1CCCCC1 | 0.16
39 | – | – | – | – | CNC(C)(C)C(=O)N[C@H](Cc1c[nH]c2ccccc12)C(=O)N[C@H](Cc1c[nH]c2ccccc12)N(C)C(C)=O | 1.21
40 | 3850 nM | 228 nM | – | – | CC(=O)N[C@@H](Cc1c[nH]c2ccccc12)NC(=O)[C@@H](Cc1c[nH]c2ccccc12)NC(=O)C(C)(C)N | 0.77
41 | > 10000 nM | 167 nM | – | – | CCC(=O)N[C@@H](Cc1c[nH]c2ccccc12)NC(=O)[C@@H](Cc1c[nH]c2ccccc12)NC(=O)C(C)(C)NC | 0.93
42 | – | – | – | – | Cc1[nH]c2ccccc2c1C[C@@H](NC=O)NC(=O)[C@@H](Cc1c(C)[nH]c2ccccc12)NC(=O)C(C)(C)N | 0.12
43 | – | – | – | – | CC(=O)N[C@@H](Cc1c[nH]c2ccccc12)NC(=O)[C@@H](Cc1c[nH]c2ccccc12)NC(C)=O | 0.13
44 | – | – | – | – | CC(C)(N)C(=O)N[C@H](Cc1c[nH]c2ccccc12)C(=O)N[C@@H](Cc1c[nH]c2ccccc12)NC=O | 0.28
45 | – | – | – | – | O=CN[C@@H](Cc1c[nH]c2ccccc12)NC(=O)[C@@H](Cc1c[nH]c2ccccc12)NS(=O)(=O)c1ccccc1 | 0.14
46 | 1790 nM | 337 nM | – | – | NC1(C(=O)N[C@H](Cc2c[nH]c3ccccc23)C(=O)N[C@H](Cc2c[nH]c3ccccc23)NC=O)CCNCC1 | 0.95
47 | – | – | – | – | CC(C)(N)C(=O)N[C@H](Cc1c[nH]c2ccccc12)C(=O)N[C@H](Cc1c[nH]c2ccccc12)NC(=O)Cc1ccccc1 | 0.11

From ChEMBL document CHEMBL1136740, “New active series of growth hormone secretagogues” (J Med Chem, 2003)
